An excerpt weighted towards active compounds, which were near 2.3% of everything screened.
TRPC4 act – activators of mouse TRPC4 channel, primary screen, Fluo4 calcium, HEK293 TRPC4beta/mu-opioid cells | Short transient receptor potential channel 4 (Mus musculus), Q9QUQ5 | Fluo4 calcium fluorescence; stronger effect = higher value | B-score at 10 µM | 310,000 tested, 0.49% active | AID 2237, 2010;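 active = B-score above 5 SD of library B-scores, and initial fluorescence ratio not above library mean plus 5 SD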;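 also: positive B-score marks a calcium rise read as TRPC4 activation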
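Assay system – TRPC4beta and mu-opioid receptor HEK293 stable cells · Measured by – Fluo4 fluorescence, kinetic · Schedule – dye loading 45 min room temperature, 110 s kinetic read · Read-out – B-scored integrated calcium fluorescence ratio · Controls – buffer and maximal DAMGO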
TRPC4 block – inhibitors of mouse TRPC4 channel, primary screen, Fluo4 calcium, HEK293 TRPC4beta/mu-opioid cells; Short transient receptor potential channel 4 (Mus musculus), Q9QUQ5; DAMGO-evoked Fluo4 calcium flux; stronger effect = lower value; B-score at 10 µM; 300,000 tested, 0.39% active;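 active = B-score over 3 SD under the library average, no early fluorescence shift, positive overall ratio signal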
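Assay system: Stable TRPC4beta/mu-opioid receptor HEK293 cells | Reagent: DAMGO in two steps, submaximal then maximal | Compound dosing: Single concentration per test compound | Signal: Fluo4 Ca2+ flux fluorescence | Evaluation: Per-well B score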
TRPC4 potent – positive allosteric modulators of TRPC4, primary screen, cell-based, mouse TRPC4beta, HEK293 mu-opioid, Fluo-4 calcium | AID 2227, 2009 | 310,000 tested, 0.42% active | B-score at 10 µM | DAMGO EC20, Fluo-4 Ca2+ flux; stronger effect = higher value;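 active = B-score of calcium response area above 5 SD of library B-scores, with initial fluorescence ratio within 5 SD of library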;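 also: B-score of integrated fluorescence ratio over time as area under calcium response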
TRPC6 act – mouse TRPC6 channel activators, primary screen, cell-based, HEK293, membrane potential dye; Short transient receptor potential channel 6 (Mus musculus), Q61143; AID 2550, 2010; HEK293-TRPC6 membrane potential dye fluorescence; stronger effect = higher value; B-score at 10 µM; 310,000 tested, 0.13% active;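 active = B-score of the integrated fluorescence ratio above library mean plus 3 SD, and starting fluorescence ratio within library mean plus 5 SD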;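 also: higher score means more depolarization so channel activation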
TRPC6 inh – mouse TRPC6 channel inhibitors, primary screen, cell-based, HEK293, membrane potential dye | AID 2553, 2010 | 310,000 tested, 1.1% active | B-score at 10 µM | ACh-evoked depolarization; stronger effect = lower value;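 active = B-score under library mean minus 3 SD, initial fluorescence not abnormally high, positive integrated signal ratio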;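 also: B-score derived from integrated fluorescence ratio over the kinetic read; more negative B-score means stronger inhibition of depolarization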
TRPC4 spec 2 – second selectivity test of TRPC6 inhibitors: effect on mouse TRPC4 | shares compounds with TRPC6 inh | HEK293 TRPC4/MOR, membrane potential dye fluorescence; channel activated by saturating DAMGO dose | inhibition, % at 10 µM | 920 tested, 42% active | AID 2776;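 active = compounds whose fluorescence signal differed from control wells by over 3 SD, either direction, in both duplicate plates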
TRPC4 spec – mouse TRPC4 modulation by TRPC6 hits, confirmation, selectivity assay for TRPC6 inhibitor project, cell-based, HEK293 TRPC4/mu-opioid, membrane potential dye; shares compounds with TRPC6 inh; 920 tested, 61% active; membrane potential fluorescence; activity change, negative = inhibition, % at 10 µM;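 active = rise or fall in signal beyond 3 SD of buffer-only wells in both replicate plates, either sign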;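 also: integrated kinetic ratio of fluorescence range over baseline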
HEK293 MPD ctr 2-1 – nonspecific membrane potential effects, parental HEK293, confirmation, counter-screen for TRPC6 inhibitor project, cell-based, second counter screen. shares compounds with TRPC6 inh. parental HEK293 membrane potential dye fluorescence; maximal acetylcholine challenge after compound addition. signal change vs control, % at 10 µM. 920 tested, 31% active. AID 2779, 2010;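 active = membrane potential signal moving either way by over 3 SD of the maximum-effect control, in both duplicate plates, meaning non-specific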
HEK293 MPD ctr-1 – membrane potential modulation in parental HEK293, confirmation, counter-screen for TRPC6 inhibitor project, cell-based; shares compounds with TRPC6 inh; parental HEK293 membrane potential dye fluorescence; membrane potential signal change, % at 10 µM; 920 tested, 60% active;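 active = membrane potential signal shifting up or down by more than 3 SD of buffer-only wells, on both duplicate plates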
HEK293 MPD ctr-2 – parental HEK293 membrane potential modulation, confirmation, counter-screen for TRPC6 modulator project, cell-based; shares compounds with TRPC6 inh; membrane potential dye fluorescence; membrane potential signal change, % at 10 µM; 2,400 tested, 51% active; AID 488924, 2010;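 active = membrane potential signal moves up or down beyond 5 SD from buffer-only wells, on both duplicate plates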
HEK293 MPD ctr 2-2 – parental HEK293 nonspecific activity of TRPC6 modulators, second screen | shares compounds with TRPC6 inh | membrane potential dye fluorescence; after compound, maximal acetylcholine stimulation | inhibition, % at 10 µM | 2,400 tested, 14% active;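 active = membrane potential signal drops by more than 5 SD from the mean control signal, in both duplicate plates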;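 also: plate controls were acetylcholine ECmax control wells for no effect and buffer only wells for full effect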
TRPC4/MOR mod – TRPC4 modulation by TRPC6 hit compounds, confirmation, selectivity assay for TRPC6 modulator project, cell-based, HEK293 TRPC4/mu-opioid, membrane potential dye, mouse; shares compounds with TRPC6 inh; membrane potential fluorescence; percent change from control (negative = decrease, positive = increase), % at 10 µM; 2,400 tested, 69% active; AID 488927, 2010;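 active = membrane potential signal moved up or down beyond 5 SD of buffer control wells, in both duplicate plates, actives on both sides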;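 also: plate controls were assay buffer wells for no effect and DAMGO maximal-effect wells for full effect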
TRPC4 ctr inh 2 – mouse TRPC4 off-target activity of TRPC6 modulators, second screen. shares compounds with TRPC6 inh. HEK293 TRPC4/mu-opioid, membrane potential dye fluorescence; stimulated with maximal-effect DAMGO. AID 488928. inhibition, % at 10 µM. 2,400 tested, 55% active;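 active = drop in membrane potential signal beyond 5 SD of the control wells in both duplicate plates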;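 also: TRPC4 counter screen for TRPC6 hits run under conditions tuned for TRPC6 not TRPC4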
TRPC6 inh conf – mouse TRPC6 channel inhibitors, confirmation, HEK293 cells, membrane potential dye, duplicate; shares compounds with TRPC6 inh; ACh-evoked depolarization; inhibition, % at 10 µM; 3,300 tested, 43% active; AID 488960, 2010;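 active = fluorescence ratio falls more than 5 SD below the full-stimulation control mean, in both duplicate runs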;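 also: integrated fluorescence ratio of peak minus minimum over baseline after agonist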
TRPC6 act conf – mouse TRPC6 channel activators, confirmation, HEK293 cells, membrane potential dye, duplicate. 2,800 tested, 11% active. shares compounds with TRPC6 inh. HEK293-TRPC6 membrane potential dye fluorescence, FDSS. activation, % at 10 µM;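 active = ratio signal rise beyond 5 SD above unstimulated control wells' mean, seen in both duplicate runs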;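 also: plate controls were buffer EC0 wells for no effect and acetylcholine ECmax response for full effect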
* marks the source's active call; other numbers are inactive results; i = inactive; . = not tested or not shown.

SMILES	TRPC4 act	TRPC4 block	TRPC4 potent	TRPC6 act	TRPC6 inh	HEK293 MPD ctr-2	HEK293 MPD ctr 2-2	TRPC4/MOR mod	TRPC4 ctr inh 2	TRPC6 inh conf	TRPC6 act conf	others
C=CCn1c(=S)[nH]c2sccc2c1=O	i	i	i	i	i	.	.	.	.	.	.
COc1cccc(/C(C)=N/NC(=O)c2ccc(N(C)C)cc2)c1	i	i	i	i	i	.	.	.	.	.	.
CCOC(=O)c1[nH]c2ccc(F)cc2c1NC(=O)CN1CCN(C/C=C/c2ccccc2)CC1	i	i	i	i	-12*	.	.	.	.	88%*	i	TRPC4 spec 2=40%*;TRPC4 spec=-21%*;HEK293 MPD ctr 2-1=i;HEK293 MPD ctr-1=-246%*
CCCN(CCC)C(=O)c1cc2c(=O)[nH]c3ccc(C)cc3c2s1	i	i	i	i	i	.	.	.	.	.	.
O=C(NC(=S)NC1C2CC3CC(C2)CC1C3)C12CC3CC(CC(C3)C1)C2 (stereo unspecified)	i	i	i	i	-8*	.	.	.	.	i	i	TRPC4 spec 2=i;TRPC4 spec=i;HEK293 MPD ctr 2-1=i;HEK293 MPD ctr-1=i
C/C(N)=C(/C#N)C(=O)COC(=O)C(NS(=O)(=O)c1ccc(Cl)cc1)C(C)O (stereo unspecified)	i	i	i	i	-5.4*	i	i	i	i	i	i
COCCCNc1ccnc2c(Cl)cccc12	i	i	i	i	-9*	-287%*	i	-44%*	48%*	i	i
COc1ccc(OCC(=O)OC2CCN(C)CC2)cc1	i	i	i	i	i	.	.	.	.	.	.
Cn1c2c(c(=O)n(C)c1=O)C(C(F)(F)F)(C(F)(F)F)N=C(c1ccc(Cl)cc1)N2	i	i	i	i	-7.9*	.	.	.	.	101%*	i	TRPC4 spec 2=76%*;TRPC4 spec=20%*;HEK293 MPD ctr 2-1=i;HEK293 MPD ctr-1=11%*
COCC(C)n1c(C)cc(C(=O)CSc2nnnn2-c2ccc(O)cc2)c1C (stereo unspecified)	i	i	i	i	i	.	.	.	.	.	.
CN1CCN(c2nc3c(c(=O)n(C)c(=O)n3C)n2CCSc2nnnn2-c2ccccc2)CC1	i	i	i	i	-7.3*	-114%*	100%*	-41%*	56%*	50%*	i
COc1ccc(Cl)c2sc(N(CCN(C)C)C(=O)c3ccc4c(c3)OCCO4)nc12	i	i	46*	i	-9.6*	-122%*	90%*	-40%*	90%*	72%*	i
O=C(Cn1nnc2ccccc2c1=O)NCCc1ccc(Cl)cc1Cl	i	i	i	i	i	.	.	.	.	.	.
CC(C)Sc1nc(N)c2c3c(sc2n1)CN(C)CC3	i	i	i	i	i	.	.	.	.	.	.
COc1cc2c(cc1OC)CN(Cc1cccs1)CC2	i	i	i	i	i	.	.	.	.	.	.
CNC(=O)Cn1c(C)cc(=O)c2cccc(OC)c21	i	i	i	i	-6.9*	-471%*	i	-70%*	41%*	40%*	i
Cn1cccc1/C=C1\CCC/C(=C\c2cccn2C)C1=O	i	i	i	35*	i	261%*	i	98%*	i	i	66%*
COc1cc(C)ccc1NC(=O)c1ccc(S(=O)(=O)N2CCOCC2)cc1	i	i	i	i	-6.1*	i	i	i	i	i	i
COc1ccc(CNC(=O)C2=CC(c3ccc(OC)c(OC)c3)=NS(=O)(=O)N2C)cc1	i	i	i	i	i	.	.	.	.	.	.
O=[N+]([O-])c1ccc(N=Nc2c(Cl)cc(O)cc2Cl)cc1	i	i	i	i	-9.6*	.	.	.	.	114%*	i	TRPC4 spec 2=27%*;TRPC4 spec=5.7%*;HEK293 MPD ctr 2-1=-26%*;HEK293 MPD ctr-1=i
O=c1cc(C(F)(F)F)[nH]c2ccc(C(F)(F)F)cc12	i	i	i	i	-7*	.	.	.	.	105%*	.	TRPC4 spec 2=i;TRPC4 spec=15%*;HEK293 MPD ctr 2-1=i;HEK293 MPD ctr-1=11%*
CC1CC(C)CN(C(=O)c2ccc3c(c2NCCO)C(=O)c2ccccc2C3=O)C1 (stereo unspecified)	i	i	i	i	-7*	-246%*	i	-45%*	80%*	68%*	i
COc1ccc(-c2csc3ncnc(N4CCN(c5ccccc5[N+](=O)[O-])CC4)c23)cc1	i	i	i	i	i	.	.	.	.	.	.
COCCn1c(=N)c(C(=O)NCCc2ccc(OC)cc2)cc2c(=O)n3cccc(C)c3nc21	i	i	i	i	i	.	.	.	.	.	.
